Assay results reported in PubChem BioAssay AID2378 (NMMLSC, 2010).

Molecular target: Cell division control protein 42 homolog (Homo sapiens) (UniProt P60953)
Assay: Cdc42 GTP Bmax and Kd shifts – biochemical, EDTA buffer, varying GTP, mechanism study for Ras-family GTPase inhibitor project, late-stage follow-up (AID 2378)
Details: GST-Cdc42 beads, BODIPY-GTP binding, flow cytometry
Procedure, shortened: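 Assay system: GST-Cdc42 on glutathione beads | Quantity: 4 µM GST-Cdc42 for bead loading | Doses: 10 µM compound, single dose | Times: 4 °C overnight capture, 2 min pre-incubation | Detection: Flow cytometry measurement of bead-associated BODIPY-GTP fluorescence | Read-out basis: GTP Bmax and Kd from one-site hyperbolic fit of specific binding | Benchmarks: DMSO vehicle reference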

Chain of Cell division control protein 42 homolog (Homo sapiens) (P60953 whole entry, looked up): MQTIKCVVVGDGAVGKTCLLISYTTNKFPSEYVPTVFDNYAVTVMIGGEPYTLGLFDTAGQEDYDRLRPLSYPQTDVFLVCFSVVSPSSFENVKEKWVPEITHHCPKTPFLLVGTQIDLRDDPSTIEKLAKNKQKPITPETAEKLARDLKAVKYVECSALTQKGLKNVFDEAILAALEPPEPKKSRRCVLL

Bmax with compound (at 10 µM, stronger effect = lower value): 19800
Kd (measured here: GTP Kd with compound): 0.0464 µM
SMILES: COc1ccc(C2CC(c3ccccc3)=NN2c2ccc(S(N)(=O)=O)cc2)cc1 (configuration not stated)
